“Also recorded” adds a separate entry of the source.

The test system of data set [1] is intracellular L. donovani amastigotes. Description: Inhibition of L. donovani amastigotes in infected THP-1 macrophages. The class given is cell-based, Leishmania donovani. The conditions noted are these: 1 μM, positive control. The method in brief:
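THP-1 cells were differentiated with 25 ng/ml PMA for 24 h at 37°C, then infected with stationary-phase luciferase-expressing L. donovani promastigotes (5:1 parasite:macrophage) for 24 h and washed free of external parasites. Infected macrophages were trypsinised, checked by Giemsa stain and plated in triplicate (5 × 10^5 cells/ml). Compounds in medium with 1% DMSO were added for 48 h; lysates were read by Bright-Glo luminescence. Medium ± DMSO served as 0% inhibition; amphotericin B 1 μM was the positive control on each plate.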

The subject of data set [2] is L. tarentolae S30 translation (leishmanial ribosomes). Description: Cell-free inhibition of translation, L. tarentolae LEXSY system. Type of data set: biochemical, Leishmania tarentolae. The conditions noted are these: relative to PAR. The gist of the method: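 Leishmania tarentolae cell-free LEXSY translation system driven by a pLEXSY-in-vitro2 vector encoding EGFP. Reactions with varied aminoglycoside concentrations ran 120 min at 26°C, and GFP fluorescence was read directly (ex 488, em 507 nm). Each curve used at least six concentrations. IC50 values came from concentration-response fits of at least three independent repeats.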

Data set [3] has as its system auditory outer hair cells (organ of Corti explants). In words: Toxicity assay in cochlear explants. The class given is cell-based, CBA/J mice. The method in brief:
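Organ of Corti explants from postnatal day 2–3 CBA/J mice were kept in serum-free medium with supplement, BSA, glutamine and glucose, and pre-incubated about 48 h. They were then exposed to drug for 72 h, fixed in 4% PFA, permeabilised and stained with rhodamine phalloidin. Hair cells were counted apex to base under 50x oil and compared with a cytocochleogram database. Loss was reported as percent averaged over the whole explant length.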

A further data set has as its system Leishmania. The conditions noted are these: cited from earlier work.

Regarding `C[C@@H]1[C@H](O)[C@@H](C)/C=C/C=C/C=C/C=C/C=C/C=C/C=C/[C@H](O[C@@H]2O[C@H](C)[C@@H](O)[C@H](N)[C@@H]2O)C[C@@H]2O[C@](O)(C[C@@H](O)C[C@@H](O)[C@H](O)CC[C@@H](O)C[C@@H](O)CC(=O)O[C@H]1C)C[C@H](O)[C@H]2C(=O)O` [Amphotericin B], the “decrease in intracellular amastigotes” value in data set [1] is over 90%.
For the molecule `CN[C@@H]1[C@@H](O)[C@@H](O[C@@H]2[C@@H](O)[C@H](O[C@H]3O[C@H]([C@@H](C)O)[C@@H](O)[C@H](O)[C@H]3N)[C@@H](N)C[C@H]2N)OC[C@]1(C)O` [G418, Geneticin], in data set [2], the “times more potent in inhibiting leishmanial ribosomal translation than PAR” value is 20 times. In addition, the “toxicity to auditory outer hair cells along entire length of explant (in words)” value in data set [3] (murine explants, 72 h) is “high toxicity”.
Take `CNC(C)C1CCC(N)C(OC2C(N)CC(N)C(OC3OCC(C)(O)C(NC)C3O)C2O)O1` (centres unmarked) [Gentamicin]: the “anti-leishmanial activity (in words)” value with Leishmania is “lack an anti-leishmanial activity”.
`NC[C@@H]1O[C@H](O[C@H]2[C@@H](O)[C@H](O[C@@H]3[C@@H](O)[C@H](N)C[C@H](N)[C@H]3O[C@H]3O[C@H](CO)[C@@H](O)[C@H](O)[C@H]3N)O[C@@H]2CO)[C@H](N)[C@@H](O)[C@@H]1O` [PAR, Paromomycin]: the “outer hair cell pathology, basal turn of explant” value in data set [3] (10 μM, 72 h) is listed as “intact”; in data set [3] (22 μM, 72 h), “significant loss of OHC; also recorded: partial destruction of outer hair cells”; in data set [3] (33 μM, 72 h), “complete destruction; also recorded: complete elimination of basal-turn outer hair cells”. Also, the “IC Coch50 (outer hair cell loss in cochlear explants)” value in data set [3] (murine explants, 72 h exposure) was determined as 30 µM.

The record behind these values is article PMC4787808 (Nucleic Acids Research, 2015).
